Reference: ChEMBL document CHEMBL3102735, “Enhancing the pharmacodynamic profile of a class of selective COX-2 inhibiting nitric oxide donors” (Bioorg Med Chem, 2014)
In brackets after ≈: the same amount, converted by molar mass.

What was measured:
[1] = Stability of the compound in simulated gastric fluid assessed as compound remaining at pH 1.5 after 120 mins by LC-MS/MS analysis; assay type: physicochemical; details: read-out: Stability
Procedure, shortened: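 1 mM DMSO stock added to 0.01 M PBS (pH 7.4) or 0.05 M simulated gastric fluid without pepsin (pH 1.5 with HCl); incubated in hybridisation oven; aliquots at 0, 30, 60, 120 min quenched with ice-cold acetonitrile containing internal standard; parent remaining (%) measured.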

[2] = Solubility of the compound in simulated gastric fluid at pH 1.5 after 90 mins by HPLC analysis; assay type: ADME
Procedure, shortened: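 DMSO stock (20 mM) diluted 2 µL into 198 µL PBS 0.01 M pH 7.4 or pepsin-free SGF 0.05 M pH 1.5, duplicate wells, shaken 90 min at 300 rpm. Filtrates analysed by HPLC with photodiode-array detection against seven-point standards (1–200 µM).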

Liver = test: Induction of nitric oxide production in Wistar rat liver homogenate assessed as NOx level at 1 mM; assay type: functional, tissue-based; details: TDE = time-dependent effect
Mus musculus [3] = test: Antihyperalgesic activity in Swiss albino mouse assessed as reduction in carrageenan-induced inflammation at 40 mg/kg, po after 120 mins relative to control; assay type: functional; parameters: scale not given: the % may be the effect or the level left
Mus musculus [4] = test: Antihyperalgesic activity in Swiss albino mouse assessed as reduction in carrageenan-induced inflammation at 40 mg/kg, po after 90 mins relative to control; assay type: functional; parameters: scale not given: the % may be the effect or the level left
Mus musculus [5] = test: Antihyperalgesic activity in Swiss albino mouse assessed as reduction in carrageenan-induced inflammation at 40 mg/kg, po after 60 mins relative to control; assay type: functional; parameters: scale not given: the % may be the effect or the level left
Mus musculus [6] = test: Antihyperalgesic activity in Swiss albino mouse assessed as reduction in carrageenan-induced inflammation at 20 mg/kg, po after 60 mins relative to control; assay type: functional; parameters: scale not given: the % may be the effect or the level left
Mus musculus [7] = test: Antihyperalgesic activity in Swiss albino mouse assessed as reduction in carrageenan-induced inflammation at 20 mg/kg, po after 30 mins relative to control; assay type: functional; parameters: scale not given: the % may be the effect or the level left
Thoracic aorta = test: Ex vivo vasorelaxant activity in Wistar rat endothelium thoracic aortic ring assessed as reduction of KCl-induced contraction; assay type: functional, tissue-based
Procedure, shortened: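 Endothelium-denuded thoracic aortic rings from male Wistar rats (250–350 g) in oxygenated Tyrode-type buffer at 37 °C, isometric tension recording. Rings precontracted with 30 mM KCl, then 3-fold increasing compound concentrations (1 nM–10 µM) added, also with 1 µM ODQ preincubated. Emax as % of KCl tone; pIC50; mean ± SE of 6–10 experiments.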

[8] = target: T1, Prostaglandin G/H synthase 1 (Mus musculus, UniProt P22437); test: Inhibition of COX-1 in mouse J774 cells using arachidonic acid as substrate assessed as inhibition of prostaglandin E2 production preincubated for 15 mins followed by substrate addition measured after 30 mins by RIA; assay type: cell-based
T1 sequence (P22437 whole entry): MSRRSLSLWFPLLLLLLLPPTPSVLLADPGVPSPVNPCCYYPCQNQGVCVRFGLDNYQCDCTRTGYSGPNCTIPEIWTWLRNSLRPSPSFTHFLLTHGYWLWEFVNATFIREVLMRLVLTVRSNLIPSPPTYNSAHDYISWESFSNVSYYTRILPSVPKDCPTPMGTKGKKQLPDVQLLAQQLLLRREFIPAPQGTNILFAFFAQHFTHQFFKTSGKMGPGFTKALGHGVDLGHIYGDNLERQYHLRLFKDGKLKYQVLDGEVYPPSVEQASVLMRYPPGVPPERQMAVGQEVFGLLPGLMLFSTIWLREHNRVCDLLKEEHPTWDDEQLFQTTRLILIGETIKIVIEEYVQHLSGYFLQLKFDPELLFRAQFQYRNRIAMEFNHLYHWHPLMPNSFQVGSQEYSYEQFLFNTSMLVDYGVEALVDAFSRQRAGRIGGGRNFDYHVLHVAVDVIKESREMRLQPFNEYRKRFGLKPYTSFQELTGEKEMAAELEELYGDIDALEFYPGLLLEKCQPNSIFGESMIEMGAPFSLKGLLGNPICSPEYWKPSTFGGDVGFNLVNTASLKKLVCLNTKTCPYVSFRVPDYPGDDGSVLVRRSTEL
Procedure, shortened: (§1)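 J774 murine macrophages pretreated 15 min with compound (10 µM; lower concentrations 0.01–1 µM where needed), then incubated 30 min at 37 °C with 15 µM arachidonic acid; supernatant PGE2 measured by RIA. Triplicate wells, mean of three experiments of percent inhibition versus control; IC50 by sigmoidal fit.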

[9] = target: T2, Prostaglandin G/H synthase 1 (Mus musculus) (UniProt P22437); test: Inhibition of COX-1 in mouse J774 cells using arachidonic acid as substrate assessed as inhibition of prostaglandin E2 production at 10 uM preincubated for 15 mins followed by substrate addition measured after 30 mins by RIA; assay type: cell-based; procedure, shortened: as §1
T2 sequence (whole entry): T1 sequence (P22437 whole entry)

Mus musculus [10] = test: Analgesic activity in Swiss albino mouse assessed as reduction of acetic acid-induced writhing at 10 mg/kg, po measured every 10 mins after 5 mins of administration relative to control; assay type: functional; parameters: scale not given: the % may be the effect or the level left
Procedure, shortened: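 Male Swiss albino mice (23–25 g), compound given orally in CMC vehicle; writhing induced by 0.6% acetic acid (10 mL/kg) ip. Stretching movements counted for 10 min, starting 5 min after administration; percent reduction versus CMC-treated animals.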

remaining at 2 h [1]: 100%
solubility at 1.5 h [2]: 147 µM (≈ 69.9 µg/mL)
IC50 (Thoracic aorta): 4.9 µM
IC50 [8]: > 10 µM
inhibition [9]: 9%
Structure (SMILES): Cc1c(CC(=O)NCCO[N+](=O)[O-])cc(-c2ccc(S(C)(=O)=O)cc2)n1-c1ccc(F)cc1
Activity (Liver): tde
Activity (Mus musculus [3]): 0%
Activity (Mus musculus [4]): 29%
Activity (Mus musculus [5]): 60%
Activity (Mus musculus [6]): 30%
Activity (Mus musculus [7]): 28%
Activity (Mus musculus [10]): 63%
